Source: ChEMBL document CHEMBL4422636, “Investigation of the structural requirements for N-methyl-D-aspartate receptor positive and negative allosteric modulators based on 2-naphthoic acid” (Eur J Med Chem, 2019)
Calls of active or inactive are those of the source. No cut-off for these calls is given here.

Tests used:
[1] = molecular target: Glutamate receptor ionotropic, NMDA 2A (Rattus norvegicus) (UniProt Q00959); experiment: Allosteric modulation of rat GluN2A expressed in Xenopus laevis oocytes assessed as L-glutamate/glycine-induced current response at 100 uM at holding potential -60 mV by two-electrode voltage clamp method relative to L-glutamate/glycine; type: cell-based
Procedure, shortened: (§1)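 GluN1a with one GluN2 subunit; RNAs mixed 1:1–3 molar, 15–30 ng total injected into Xenopus oocytes, which were held in ND-96 at 17°C for 1–5 days. TEVC at −60 mV in 116 mM NaCl, 2 mM KCl, 0.3 mM BaCl2, 5 mM HEPES, pH 7.4. […] Reported as % of agonist-alone response, mean ± s.e.m., n≥4.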

[2] = molecular target: Glutamate receptor ionotropic, NMDA 2B (Rattus norvegicus) (UniProt Q00960); experiment: Allosteric modulation of rat GluN2B expressed in Xenopus laevis oocytes assessed as L-glutamate/glycine-induced current response at 100 uM at holding potential -60 mV by two-electrode voltage clamp method relative to L-glutamate/glycine; type: cell-based; procedure, shortened: as §1
[3] = molecular target: Glutamate receptor ionotropic, NMDA 2C (Rattus norvegicus) (UniProt Q00961); experiment: Allosteric modulation of rat GluN2C expressed in Xenopus laevis oocytes assessed as L-glutamate/glycine-induced current response at 100 uM at holding potential -60 mV by two-electrode voltage clamp method relative to L-glutamate/glycine; type: cell-based; procedure, shortened: as §1
[4] = molecular target: Glutamate receptor ionotropic, NMDA 2D (Rattus norvegicus) (UniProt Q62645); experiment: Allosteric modulation of rat GluN2D expressed in Xenopus laevis oocytes assessed as L-glutamate/glycine-induced current response at 100 uM at holding potential -60 mV by two-electrode voltage clamp method relative to L-glutamate/glycine; type: cell-based; procedure, shortened: as §1
[5] = molecular target: T1, Glutamate NMDA receptor; Grin1/Grin2a (Rattus norvegicus, UniProt P35439+Q00959); experiment: Positive allosteric modulation of rat GluN1/GluN2A expressed in Xenopus laevis oocytes assessed as potentiation of L-glutamate/glycine-induced current response at holding potential -60 mV by two-electrode voltage clamp method; type: cell-based
Procedure, shortened: (§2)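 Oocytes injected with GluN1a plus GluN2A, 2B, 2C or 2D RNA (1:1–3 molar, 15–30 ng total) and kept in ND-96 at 17°C for 1–5 days. TEVC at −60 mV in HEPES-buffered NaCl/KCl/BaCl2 saline, pH 7.4. […] Curves were fitted to give EC50/IC50 and maximal potentiation or inhibition, mean ± s.e.m.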

[6] = molecular target: T2, Glutamate NMDA receptor; Grin1/Grin2b (Rattus norvegicus, UniProt P35439+Q00960); experiment: Positive allosteric modulation of rat GluN1/GluN2B expressed in Xenopus laevis oocytes assessed as potentiation of L-glutamate/glycine-induced current response at holding potential -60 mV by two-electrode voltage clamp method; type: cell-based; procedure, shortened: as §2
[7] = molecular target: T3, Glutamate NMDA receptor; Grin1/Grin2c (Rattus norvegicus, UniProt P35439+Q00961); experiment: Positive allosteric modulation of rat GluN1/GluN2C expressed in Xenopus laevis oocytes assessed as potentiation of L-glutamate/glycine-induced current response at holding potential -60 mV by two-electrode voltage clamp method; type: cell-based; procedure, shortened: as §2
[8] = molecular target: T4, Ionotropic glutamate receptor NMDA 1/2D (Rattus norvegicus, UniProt P35439+Q62645); experiment: Positive allosteric modulation of rat GluN1/GluN2D expressed in Xenopus laevis oocytes assessed as potentiation of L-glutamate/glycine-induced current response at holding potential -60 mV by two-electrode voltage clamp method; type: cell-based; procedure, shortened: as §2
[9] = Solubility of the compound at 100 uM; type: physicochemical
Procedure, shortened: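 Compounds were inspected for visible precipitation at the concentrations used in the oocyte assays.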

[10] = molecular target: Glutamate receptor ionotropic, NMDA 2A (Rattus norvegicus) (UniProt Q00959); experiment: Agonist activity at rat GluN2A expressed in Xenopus laevis oocytes assessed effect on current response at holding potential -60 mV by two-electrode voltage clamp method relative to L-glutamate/glycine; type: cell-based; procedure, shortened: as §1
[11] = molecular target: Glutamate receptor ionotropic, NMDA 2B (Rattus norvegicus) (UniProt Q00960); experiment: Agonist activity at rat GluN2B expressed in Xenopus laevis oocytes assessed as effect on current response at holding potential -60 mV by two-electrode voltage clamp method relative to L-glutamate/glycine; type: cell-based; procedure, shortened: as §1
[12] = molecular target: Glutamate receptor ionotropic, NMDA 2C (Rattus norvegicus) (UniProt Q00961); experiment: Agonist activity at rat GluN2C expressed in Xenopus laevis oocytes assessed effect on current response at holding potential -60 mV by two-electrode voltage clamp method relative to L-glutamate/glycine; type: cell-based; procedure, shortened: as §1
[13] = molecular target: Glutamate receptor ionotropic, NMDA 2D (Rattus norvegicus) (UniProt Q62645); experiment: Agonist activity at rat GluN2D expressed in Xenopus laevis oocytes assessed as effect on current response at holding potential -60 mV by two-electrode voltage clamp method relative to L-glutamate/glycine; type: cell-based; procedure, shortened: as §1
[14] = molecular target: Glutamate receptor ionotropic, NMDA 2A (Rattus norvegicus) (UniProt Q00959); experiment: Positive allosteric modulation of rat GluN2A expressed in Xenopus laevis oocytes assessed as potentiation of L-glutamate/glycine-induced current response at holding potential -60 mV by two-electrode voltage clamp method relative to L-glutamate/glycine; type: cell-based; set-up: concentration or dose not given beside the values; procedure, shortened: as §2
[15] = molecular target: Glutamate receptor ionotropic, NMDA 2B (Rattus norvegicus) (UniProt Q00960); experiment: Positive allosteric modulation of rat GluN2B expressed in Xenopus laevis oocytes assessed as potentiation of L-glutamate/glycine-induced current response at holding potential -60 mV by two-electrode voltage clamp method relative to L-glutamate/glycine; type: cell-based; procedure, shortened: as §2
[16] = molecular target: Glutamate receptor ionotropic, NMDA 2C (Rattus norvegicus) (UniProt Q00961); experiment: Positive allosteric modulation of rat GluN2C expressed in Xenopus laevis oocytes assessed as potentiation of L-glutamate/glycine-induced current response at holding potential -60 mV by two-electrode voltage clamp method relative to L-glutamate/glycine; type: cell-based; set-up: concentration or dose not given beside the values; procedure, shortened: as §2
[17] = molecular target: Glutamate receptor ionotropic, NMDA 2D (Rattus norvegicus) (UniProt Q62645); experiment: Positive allosteric modulation of rat GluN2D expressed in Xenopus laevis oocytes assessed as potentiation of L-glutamate/glycine-induced current response at holding potential -60 mV by two-electrode voltage clamp method relative to L-glutamate/glycine; type: cell-based; set-up: concentration or dose not given beside the values; procedure, shortened: as §2
[18] = molecular target: T1, Glutamate NMDA receptor; Grin1/Grin2a; experiment: Negative allosteric modulation of rat GluN1/GluN2A expressed in Xenopus laevis oocytes assessed as inhibition of L-glutamate/glycine-induced current response at holding potential -60 mV by two-electrode voltage clamp method; type: cell-based; procedure, shortened: as §2
[19] = molecular target: Glutamate NMDA receptor; Grin1/Grin2a (Rattus norvegicus) (UniProt P35439+Q00959); experiment: Negative allosteric modulation of rat GluN1/GluN2A expressed in Xenopus laevis oocytes assessed as inhibition of L-glutamate/glycine-induced current response at holding potential -60 mV by two-electrode voltage clamp method relative to untreated control; type: cell-based; set-up: concentration or dose not given beside the values; procedure, shortened: as §2
[20] = molecular target: T2, Glutamate NMDA receptor; Grin1/Grin2b; experiment: Negative allosteric modulation of rat GluN1/GluN2B expressed in Xenopus laevis oocytes assessed as inhibition of L-glutamate/glycine-induced current response at holding potential -60 mV by two-electrode voltage clamp method; type: cell-based; procedure, shortened: as §2
[21] = molecular target: Glutamate NMDA receptor; Grin1/Grin2b (Rattus norvegicus) (UniProt P35439+Q00960); experiment: Negative allosteric modulation of rat GluN1/GluN2B expressed in Xenopus laevis oocytes assessed as inhibition of L-glutamate/glycine-induced current response at holding potential -60 mV by two-electrode voltage clamp method relative to untreated control; type: cell-based; set-up: concentration or dose not given beside the values; procedure, shortened: as §2
[22] = molecular target: T3, Glutamate NMDA receptor; Grin1/Grin2c; experiment: Negative allosteric modulation of rat GluN1/GluN2C expressed in Xenopus laevis oocytes assessed as inhibition of L-glutamate/glycine-induced current response at holding potential -60 mV by two-electrode voltage clamp method; type: cell-based; procedure, shortened: as §2
[23] = molecular target: T5, Glutamate NMDA receptor; Grin1/Grin2c (Rattus norvegicus) (UniProt P35439+Q00961); experiment: Negative allosteric modulation of rat GluN1/GluN2C expressed in Xenopus laevis oocytes assessed as inhibition of L-glutamate/glycine-induced current response at holding potential -60 mV by two-electrode voltage clamp method relative to untreated control; type: cell-based; set-up: concentration or dose not given beside the values; procedure, shortened: as §2
[24] = molecular target: T4, Ionotropic glutamate receptor NMDA 1/2D; experiment: Negative allosteric modulation of rat GluN1/GluN2D expressed in Xenopus laevis oocytes assessed as inhibition of L-glutamate/glycine-induced current response at holding potential -60 mV by two-electrode voltage clamp method; type: cell-based; procedure, shortened: as §2
[25] = molecular target: Ionotropic glutamate receptor NMDA 1/2D (Rattus norvegicus) (UniProt P35439+Q62645); experiment: Negative allosteric modulation of rat GluN1/GluN2D expressed in Xenopus laevis oocytes assessed as inhibition of L-glutamate/glycine-induced current response at holding potential -60 mV by two-electrode voltage clamp method relative to untreated control; type: cell-based; set-up: concentration or dose not given beside the values; procedure, shortened: as §2
[26] = molecular target: T5, Glutamate NMDA receptor; Grin1/Grin2c (Rattus norvegicus); experiment: Negative allosteric modulation of rat GluN1/GluN2C expressed in Xenopus laevis oocytes assessed as inhibition of 300 uM glutamate/glycine-induced current response at 30 uM at -60 mV holding potential by two-electrode voltage clamp method; type: cell-based
[27] = molecular target: T5, Glutamate NMDA receptor; Grin1/Grin2c (Rattus norvegicus); experiment: Negative allosteric modulation of rat GluN1/GluN2C expressed in Xenopus laevis oocytes assessed as inhibition of 10 uM glutamate/glycine-induced current response at 30 uM at -60 mV holding potential by two-electrode voltage clamp method; type: cell-based

Row | Compound | Activity [1] [%] | Activity [2] [%] | Activity [3] [%] | Activity [4] [%] | EC50 [5] [µM] | EC50 [6] [µM] | EC50 [7] [µM] | EC50 [8] [µM] | solubility [9] | Activity [10] | Activity [11] | Activity [12] | Activity [13] | Activity [14] [%] | Activity [15] [%] | Activity [16] [%] | Activity [17] [%] | IC50 [18] [µM] | Activity [19] [%] | IC50 [20] [µM] | other results
1 | CC(C)CCC(C)c1ccc2cc(C(=O)O)ccc2c1 (racemic) | 281 | 225 | 337 | 317 | 39.4 | 25 | 36.2 | 30.6 | Soluble | inactive | inactive | inactive | inactive | 277 | 192 | 263 | 240 |  |  |  | 
2 | CC(C)CCCc1ccc2cc(C(=O)O)ccc2c1 | 171 | 171 | 192 | 207 | 28 | 34.6 | 37.2 | 28.9 | Soluble | inactive | inactive | inactive | inactive | 68.6 | 102 | 117 | 88.4 |  |  |  | 
3 | O=C(O)c1cc2cc(/C=C/c3ccccc3)ccc2cc1O | 32.7 | 7.3 | 21.7 | 11.3 |  |  |  |  | Soluble |  |  |  |  |  |  |  |  | 17.8 | 83.2 | 7.5 | Activity [21]: 93.9%; IC50 [22]: 13.8 µM; Activity [23]: 86.3%; IC50 [24]: 8.6 µM; Activity [25]: 93.6%
4 | O=C(O)c1cc2cc(/C=C/c3cccc([N+](=O)[O-])c3)ccc2cc1O | 50.5 | 28.8 | 24.4 | 30.7 |  |  |  |  | Soluble |  |  |  |  |  |  |  |  | 9.7 | 49.7 | 9.2 | Activity [21]: 66.3%; IC50 [22]: 7.9 µM; Activity [23]: 74.4%; IC50 [24]: 1.4 µM; Activity [25]: 70%
5 | C=C(CCC(C)C)c1ccc2cc(C(=O)O)ccc2c1 | 163 | 265 | 349 | 310 | 114 | 116 | 26.1 | 72.3 | Soluble | inactive | inactive | inactive | inactive | 230 | 417 | 137 | 277 |  |  |  | 
6 | O=C(O)c1cc2cc(/C=C/c3ccccc3[N+](=O)[O-])ccc2cc1O | 80.5 | 56.1 | 35.1 | 26.8 |  |  |  |  | Soluble |  |  |  |  |  |  |  |  | 6 | 30.5 | 32.2 | Activity [26]: Active; Activity [27]: Active; Activity [21]: 61.3%; IC50 [22]: 8.2 µM; Activity [23]: 80.1%; IC50 [24]: 2.9 µM; Activity [25]: 79.7%
7 | O=C(O)c1ccc2cc(CCCC3CCCC3)ccc2c1 | 136 | 175 | 171 | 161 | 7.5 | 27 | 22.4 | 34.7 | Soluble | inactive | inactive | inactive | inactive | 38.4 | 61.9 | 105 | 65.6 |  |  |  | 
